Consider two compounds from publication PMC11092366 (RSC Advances, 2024).

For data set [1], the target named is L. donovani DNA topoisomerase I. As to conditions: L. donovani DNA topoisomerase I poison; cited from earlier work.
Data set [2] deals with L. infantum MHOM/TN/80/IPT1 promastigotes. The experiment in a line: L. infantum viability assay. The format is cell-based, Leishmania infantum. An outline of the steps: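 Late log/stationary promastigotes, kept in EMTM at 26–28 °C, then RPMI-PY. Plated at 2.5 × 10^6 parasites per mL with 20 μM test compound, 72 h, 26 °C, in duplicate, miltefosine as positive control. Viability by CellTiter 96 aqueous assay gives % inhibition. SI is THP-1 CC50 divided by promastigote IC50. IC50 comes from 20–0.31 μM dilutions, fitted by nonlinear regression with unconstrained Hill slope.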

A short description of data set [3]: Cytotoxicity on PMA-differentiated THP-1 cells. The format is cell-based. As to conditions: human, PMA-differentiated macrophage-like THP-1 cells. An outline of the steps: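 Human THP-1 cells grown in RPMI-1640 with 10% heat-inactivated FBS, 2 mM L-glutamine, penicillin and streptomycin at 37 °C, 5% CO2. Seeded at 5 × 10^6 cells per mL and differentiated 48 h with 20 ng mL−1 PMA. After adhesion, exposed to 1:2 dilutions (100 to 3.12 μM), in duplicate, with untreated and miltefosine controls. CellTiter 96 aqueous read-out; CC50 by nonlinear regression, mean and 95% CI.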

With `c1ccc2c(Cc3c[nH]c4ccccc34)c[nH]c2c1` [DIM, 3,3′-Diindolylmethane], the IC50 in data set [1] was 1.2 µM.

With `CCCCCCCCCCCCCCCCOP(=O)([O-])OCC[N+](C)(C)C` [MILT, Miltefosine], the “SI (selectivity index = CC50/IC50)” value in data set [2] (CC50 THP-1 / IC50 L. infantum promastigotes) is 9.9. The IC50 in data set [2] (Leishmania infantum, 72 h, read-out: L. infantum IC50 (μM) (95% CI), L. infantum MHOM/TN/80/IPT1 promastigotes, 72 h, mean and 95% CI, duplicate experiments) was determined as 3.7 µM. It took 36.6 µM to reach half-maximal cytotoxicity in data set [3] (CC50).
